Published values of several laboratories.
Each line is one published result; the experiments were not run side by side.
FGFR3 G697C: Fibroblast growth factor receptor 3 (FGFR3, Homo sapiens, UniProt P22607, G697C)
FGFR3: Fibroblast growth factor receptor 3 (FGFR3, Homo sapiens, UniProt P22607)

SMILES | target | assay | setting | remaining binding
Nc1ncc2c(n1)-c1c([nH]c3ccc(C#CC4CC4)cc13)CCCC2 | FGFR3 G697C | binding, competition with immobilised ligand | 1 µM | 100%
Cc1cnn2ncc(-c3ccnc(N(C)C)n3)c2c1 | FGFR3 | binding | 1 µM | 100%
C[C@@H]1CN(c2ccc3ncc(-c4ccc5[nH]nc(C6CC6)c5c4)n3n2)C[C@H](C)O1 | FGFR3 | binding, competition with immobilised ligand | 50 nM | 100%
C[C@@H](c1ccc(-n2cnc3c(N)ncnc32)cc1)N1CCc2nn(C)c(Cc3ccccc3)c2C1=O | FGFR3 | binding, competition with immobilised ligand | 0.1 µM | 80%
Cc1cnc(Nc2ccc(C(=O)N3CCC(N4CCCC4)CC3)cc2)nc1-c1cc2ccccc2s1 | FGFR3 | binding, competition with immobilised ligand | 1 µM | 23%
c1cnn2ncc(-c3ccnc(N4CCC45COC5)n3)c2c1 | FGFR3 | binding | 1 µM | 100%
C=CC(=O)N1CCC(C(=O)NCC(=O)N2CCN(c3nc(-c4cnc(N)nc4C(F)F)nc(N4CCOCC4)n3)CC2)CC1 | FGFR3 G697C | binding, competition with immobilised ligand | 1 µM | 99%
O=C(NCc1ncc(C(F)(F)F)cc1Cl)c1ccc2c(c1)C1(CCS(=O)(=O)CC1)[C@H](C1CC1)N2S(=O)(=O)c1ccc(F)cc1 | FGFR3 G697C | cell-free assay, competition with immobilised ligand | 1 µM | 100%
N#Cc1ccccc1CSc1nnc2c(n1)[nH]c1ccccc12 | FGFR3 | binding, competition with immobilised ligand | 10 µM | 88%
CNC(=O)[C@@H]1CC[C@@H](n2c(-c3ccc4cnccc4c3)nc3ccc(C(=O)NCc4cccc(C(N)=O)c4)cc32)C1 | FGFR3 G697C | binding, competition with immobilised ligand | 1 µM | 93%
CSc1cccnc1N1CCN(Cc2nc3ccccc3[nH]2)CC1 | FGFR3 G697C | cell-free assay, competition with immobilised ligand | 1 µM | 100%
C[C@@H]1CCN(c2nccc(-c3cnn4ncccc34)n2)C1 | FGFR3 | binding | 1 µM | 90%
Cc1cc(-n2nc(Cc3cc(F)cc(C(F)(F)F)c3)nc2C)ccc1C(N)=O | FGFR3 G697C | cell-free assay, competition with immobilised ligand | 1 µM | 100%
COc1cnc(Nc2cccc(S(N)(=O)=O)c2)nc1N1CCN(c2ccccc2)C(=O)C1 | FGFR3 G697C | binding, competition with immobilised ligand | 1 µM | 92%
O=C(c1ccc(Nc2ncc(Cl)c(-c3ccc(Cl)s3)n2)cc1)N1CCC(N2CCCC2)CC1 | FGFR3 | binding, competition with immobilised ligand | 1 µM | 19%
O=C(NCC1CCOCC1)c1n[nH]cc1NC(=O)c1c(F)cccc1F | FGFR3 G697C | binding, competition with immobilised ligand | 1 µM | 100%
CCCOc1ccc([C@H]2[C@H](C(=O)O)[C@@H](c3ccc4c(c3)OCO4)CN2CC(=O)Nc2c(CC)cccc2CC)cc1 | FGFR3 G697C | cell-free assay, competition with immobilised ligand | 1 µM | 85%
O=C(c1ccc(Nc2ncc(Cl)c(-c3cc4ccccc4s3)n2)cc1)N1CCC(N2CCCC2)CC1 | FGFR3 | binding, competition with immobilised ligand | 1 µM | 38%

SMILES | target | assay | setting | remaining binding
O=C1NC(c2ccccn2)Sc2ccccc21 (centres unmarked) | FGFR3 | cell-free assay, competition with immobilised ligand | 1 µM | 97%
CC1CCCN1c1nccc(-c2cnn3ncccc23)n1 (centres unmarked) | FGFR3 | binding | 1 µM | 100%
O=C(Nc1c[nH]nc1C(=O)NC1CCNCC1)c1cc(F)cc(F)c1 | FGFR3 G697C | binding, competition with immobilised ligand | 1 µM | 100%
O=C(c1ccc(Nc2nccc(-c3cc4ccccc4s3)n2)cc1)N1CCC(N2CCCC2)CC1 | FGFR3 | binding, competition with immobilised ligand | 1 µM | 87%
COc1cnc(Nc2cccc(S(N)(=O)=O)c2)nc1N1CCN(c2ccccc2)CC1 | FGFR3 G697C | binding, competition with immobilised ligand | 1 µM | 100%
N[C@@H]1CCN(c2nccc(-c3cnn4ncccc34)n2)C1 | FGFR3 G697C | binding | 1 µM | 100%
c1cncc(-c2cccc(Nc3nccc(NC4CCCCC4)n3)c2)c1 | FGFR3 | binding, competition with immobilised ligand | 10 µM | 60%
O=C(NCCCN1CCOCC1)c1ccc(Nc2ncc(Cl)c(-c3ccc(Cl)s3)n2)cc1 | FGFR3 | binding, competition with immobilised ligand | 1 µM | 41%
COc1ccnn2ncc(-c3ccnc(N(C)C)n3)c12 | FGFR3 | binding | 1 µM | 95%
CCCCN(CCCC)C(=O)CN1C[C@@H](c2cc(OC)c3c(c2)OCO3)[C@H](C(=O)O)[C@H]1CC(C)(C)CCC | FGFR3 | cell-free assay, competition with immobilised ligand | 1 µM | 88.5%
CN(CCCC(F)(F)F)c1nccc(-c2cnn3ncccc23)n1 | FGFR3 | binding | 1 µM | 93%
COc1ccc2c(c1)O[C@@H](c1ccc(OC)c(OC)c1)C[C@H]2NC(=O)C1(c2ccc3c(c2)OC(F)(F)O3)CC1 | FGFR3 | cell-free assay, competition with immobilised ligand | 1 µM | 89%
COc1ncc2cc3ccccc3nc2c1C#N | FGFR3 G697C | cell-free assay, competition with immobilised ligand | 5 µM | 96%
CCN1CCN(Cc2ccc(C(=O)Nc3ccc(C)c(Oc4ccc5c(c4)CC(=O)N5)c3)cc2C(F)(F)F)CC1 | FGFR3 | binding, competition with immobilised ligand | 1 µM | 100%
O=C(NCCCN1CCOCC1)c1ccc(Nc2nccc(-c3cc4ccccc4s3)n2)cc1 | FGFR3 | binding, competition with immobilised ligand | 1 µM | 94%
COc1ccc2cc(OCC3(C(=O)O)CN(C(=O)c4ccc(F)cc4)C3)ccc2c1 | FGFR3 G697C | cell-free assay, competition with immobilised ligand | 1 µM | 88%
CN1CCN(c2ccc(Nc3nccc(-c4ccccc4)n3)cc2C(F)(F)F)CC1 | FGFR3 G697C | binding | 10 µM | 86%
